Measurements from ChEMBL document CHEMBL1777776, “Identification of 2-mercaptohexanoic acids as dual inhibitors of 5-lipoxygenase and microsomal prostaglandin E₂ synthase-1” (Bioorg Med Chem, 2011).
Active and inactive are the calls of the source. The rule behind the calls is not given here.

Assays:
[1] = target: T1, Prostaglandin G/H synthase 1 (Ovis aries) (UniProt P05979); assay: Inhibition of ovine COX1 assessed as residual activity at 10 uM after 5 mins
T1 sequence (whole entry): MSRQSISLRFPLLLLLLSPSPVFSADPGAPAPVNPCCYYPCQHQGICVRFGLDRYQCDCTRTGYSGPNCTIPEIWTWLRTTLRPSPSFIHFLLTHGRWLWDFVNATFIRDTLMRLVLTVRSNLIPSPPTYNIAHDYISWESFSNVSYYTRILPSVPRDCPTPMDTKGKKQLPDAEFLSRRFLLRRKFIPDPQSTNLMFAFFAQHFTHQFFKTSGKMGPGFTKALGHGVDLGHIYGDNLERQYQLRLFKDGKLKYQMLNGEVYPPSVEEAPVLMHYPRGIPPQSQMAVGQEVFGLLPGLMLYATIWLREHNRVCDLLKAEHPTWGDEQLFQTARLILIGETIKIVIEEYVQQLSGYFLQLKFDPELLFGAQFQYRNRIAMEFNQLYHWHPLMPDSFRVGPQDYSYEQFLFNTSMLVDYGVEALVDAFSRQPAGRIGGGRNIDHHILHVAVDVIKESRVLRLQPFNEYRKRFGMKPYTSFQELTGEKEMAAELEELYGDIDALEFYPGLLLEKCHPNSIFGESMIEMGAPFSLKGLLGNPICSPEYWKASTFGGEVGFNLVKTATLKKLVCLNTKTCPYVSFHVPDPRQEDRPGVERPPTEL
Summary of the method: (§1)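 Ovine COX-1 (50 units) or human recombinant COX-2 (20 units) in 1 ml 100 mM Tris pH 8 with 5 mM glutathione, 5 µM haemoglobin and 100 µM EDTA. Preincubated with 10 µM compound 5 min at 4 °C, warmed 60 s at 37 °C. Started with AA (5 µM for COX-1, 2 µM for COX-2), run 5 min at 37 °C. 12-HHT extracted and analysed by HPLC. n = 3.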

[2] = target: T2, Prostaglandin G/H synthase 2 (Homo sapiens) (UniProt P35354); assay: Inhibition of human recombinant COX2 assessed as residual activity at 10 uM after 5 mins; summary of the method: as §1
T2 sequence (whole entry): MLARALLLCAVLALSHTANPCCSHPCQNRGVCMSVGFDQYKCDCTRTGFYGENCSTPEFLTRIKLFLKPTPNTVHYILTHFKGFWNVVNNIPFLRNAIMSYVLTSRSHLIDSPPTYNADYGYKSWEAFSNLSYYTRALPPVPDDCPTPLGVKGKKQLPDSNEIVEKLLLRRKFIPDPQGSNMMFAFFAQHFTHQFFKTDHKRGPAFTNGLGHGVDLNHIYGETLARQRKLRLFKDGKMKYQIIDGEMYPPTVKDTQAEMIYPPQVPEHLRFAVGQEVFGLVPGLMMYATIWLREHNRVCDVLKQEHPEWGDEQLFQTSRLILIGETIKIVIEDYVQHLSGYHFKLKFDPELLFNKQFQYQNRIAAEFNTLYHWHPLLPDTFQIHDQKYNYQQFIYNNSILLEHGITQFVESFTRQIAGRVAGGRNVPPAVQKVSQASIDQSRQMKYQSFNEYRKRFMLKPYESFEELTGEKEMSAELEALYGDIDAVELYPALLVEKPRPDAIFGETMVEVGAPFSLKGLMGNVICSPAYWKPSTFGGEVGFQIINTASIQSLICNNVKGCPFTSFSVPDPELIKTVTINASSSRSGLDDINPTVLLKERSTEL

[3] = target: T3, Polyunsaturated fatty acid lipoxygenase ALOX12 (Homo sapiens) (UniProt P18054); assay: Inhibition of 12-lipoxygenase in A23187-stimulated human PMNL assessed as reduction of 12(S)-H(P)ETE formation up to 10 uM preincubated 15 mins by RP-HPLC analysis in presence of exogenous arachidonic acid
T3 sequence (whole entry): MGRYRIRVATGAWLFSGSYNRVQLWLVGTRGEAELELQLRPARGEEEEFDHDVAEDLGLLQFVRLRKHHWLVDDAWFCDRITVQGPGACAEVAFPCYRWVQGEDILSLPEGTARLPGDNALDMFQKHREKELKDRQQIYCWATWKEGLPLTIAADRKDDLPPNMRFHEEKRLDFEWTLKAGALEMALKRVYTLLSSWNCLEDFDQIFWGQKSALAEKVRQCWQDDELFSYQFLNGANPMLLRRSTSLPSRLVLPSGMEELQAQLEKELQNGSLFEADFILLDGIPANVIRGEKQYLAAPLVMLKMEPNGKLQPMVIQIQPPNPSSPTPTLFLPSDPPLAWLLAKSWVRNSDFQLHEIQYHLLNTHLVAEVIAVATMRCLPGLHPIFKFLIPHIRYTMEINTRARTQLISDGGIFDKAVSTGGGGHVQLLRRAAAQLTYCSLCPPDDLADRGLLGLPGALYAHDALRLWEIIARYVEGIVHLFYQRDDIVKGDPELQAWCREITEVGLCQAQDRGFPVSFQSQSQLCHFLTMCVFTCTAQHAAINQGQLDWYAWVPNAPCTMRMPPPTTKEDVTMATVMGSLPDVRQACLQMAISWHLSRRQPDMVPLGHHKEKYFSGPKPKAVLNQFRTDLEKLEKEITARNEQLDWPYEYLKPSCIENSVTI
Summary of the method: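 Freshly isolated human PMNL (5 × 10⁶/ml PGC buffer: PBS pH 7.4, 1 mg/ml glucose, 1 mM CaCl₂) preincubated with compound 15 min at 37 °C. Stimulated with 2.5 µM A23187 plus exogenous AA for 10 min at 37 °C. Stopped with methanol, PGB₁ added as internal standard, lipoxygenase products analysed by HPLC. Mean of n = 3–5.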

Prostaglandin E synthase = target: T4, Prostaglandin E synthase (Homo sapiens, UniProt O14684); assay: Inhibition of mPGES-1 in human IL-1beta-stimulated A549 cell microsomes assessed as reduction of PGE2 formation from PGH2 after 15 mins; parameters: species or system Microsome
T4 sequence (O14684 whole entry): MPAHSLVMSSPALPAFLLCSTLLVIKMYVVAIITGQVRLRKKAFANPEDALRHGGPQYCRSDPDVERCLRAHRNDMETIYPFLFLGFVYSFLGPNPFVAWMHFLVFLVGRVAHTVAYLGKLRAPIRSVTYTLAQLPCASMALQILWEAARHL
Summary of the method: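 Microsomes from A549 cells stimulated 72 h with IL-1β (1 ng/ml), diluted to 50 µg/ml in 0.1 M potassium phosphate pH 7.4 with 2.5 mM glutathione. Preincubated with compound (1% DMSO final) 15 min at 4 °C. Reaction started with 20 µM PGH₂, run 1 min at 4 °C, stopped with FeCl₂/citric acid containing 11β-PGE₂; PGE₂ quantified. Mean of n = 3–5.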

`CCCCC(Sc1ccc(OCCCOc2ccc(-c3ccccc3)cc2)cc1)C(=O)O` (centres undefined) was tested, and the Activity [1] was 79.2%, the inhibition [2] was “inactive” and the inhibition [3] was “inactive”. For the same compound, the IC50 (Prostaglandin E synthase) was 2200 nM.
